# Measured values: ChEMBL document CHEMBL4368918, “Structure-Based Design of Inhibitors Selective for Human Proteasome β2c or β2i Subunits” (J Med Chem, 2019)
# Tests used:
# Homo sapiens = organism: Homo sapiens; assay: Selectivity ratio of IC50 for 20S immunoproteasome beta 2 (unknown origin) to IC50 for 20S constitutive proteasome beta 2 trypsin-like activity (unknown origin)
# [1] = molecular target: T1, Proteasome subunit beta type-10 (Homo sapiens, UniProt P40306); assay: Inhibition of 20S immunoproteasome beta 2 (unknown origin) by cell based ABPP assay
# T1 sequence (P40306 whole entry): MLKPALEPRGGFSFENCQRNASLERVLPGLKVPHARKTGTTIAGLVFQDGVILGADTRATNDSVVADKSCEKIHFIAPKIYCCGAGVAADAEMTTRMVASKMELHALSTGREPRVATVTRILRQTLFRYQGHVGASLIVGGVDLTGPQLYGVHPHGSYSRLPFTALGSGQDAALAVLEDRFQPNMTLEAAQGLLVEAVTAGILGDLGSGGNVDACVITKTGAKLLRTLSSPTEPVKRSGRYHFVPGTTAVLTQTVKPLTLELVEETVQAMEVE
# Procedure, shortened: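 Living RPMI-8226 cells, (5–8) ×10^5 cells/mL, exposed to inhibitor 1 h at 37 °C, washed, lysed in digitonin buffer 1 h on ice; residual activity labelled with cocktail ABPs, SDS-PAGE in-gel fluorescence, bands divided by mock, Coomassie staining to correct loading. IC50 from mean of three independent experiments.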
# [2] = molecular target: T2, Proteasome Macropain subunit MB1 (Homo sapiens, UniProt P28074); assay: Inhibition of 20S constitutive proteasome beta 5 chymotrypsin-like activity in human Raji cell lysates after 1 hr by competitive ABPP assay; type: subcellular, Lysate
# T2 sequence (P28074 whole entry): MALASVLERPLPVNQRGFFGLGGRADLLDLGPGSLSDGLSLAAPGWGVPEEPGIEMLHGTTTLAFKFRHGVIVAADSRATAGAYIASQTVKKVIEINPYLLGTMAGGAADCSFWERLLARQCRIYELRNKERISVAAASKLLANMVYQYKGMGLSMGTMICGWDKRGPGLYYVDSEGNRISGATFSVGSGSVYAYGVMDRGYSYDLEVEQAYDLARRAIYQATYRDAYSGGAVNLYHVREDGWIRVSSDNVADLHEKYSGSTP
# [3] = molecular target: T3, Proteasome subunit beta type-9 (Homo sapiens, UniProt P28065); assay: Inhibition of 20S immunoproteasome beta 1 in human Raji cell lysates after 1 hr by competitive ABPP assay; type: subcellular, Lysate
# T3 sequence (P28065 whole entry): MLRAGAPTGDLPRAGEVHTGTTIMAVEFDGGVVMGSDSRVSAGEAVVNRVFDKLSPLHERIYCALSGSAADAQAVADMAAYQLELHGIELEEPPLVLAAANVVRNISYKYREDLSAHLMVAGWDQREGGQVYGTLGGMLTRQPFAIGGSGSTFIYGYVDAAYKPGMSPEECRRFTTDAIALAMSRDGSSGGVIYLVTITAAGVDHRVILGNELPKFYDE
# Procedure, shortened: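 Raji cells were sonicated in 3 volumes of Tris pH 7.5 lysis buffer containing DTT, MgCl₂, sucrose, 2 mM ATP and 0.05% digitonin. Lysate (5 μg protein, in buffer with 2 mM ATP and glycerol) was preincubated with inhibitor for 1 h at 37 °C, then with a cocktail of three fluorescent ABPs for 1 h. […] In-gel fluorescence densitometry was normalized to mock. IC50 came from the mean of three experiments.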
# [4] = molecular target: T4, Proteasome subunit beta type-6 (Homo sapiens, UniProt P28072); assay: Inhibition of 20S constitutive proteasome beta 1 caspase-like activity in human Raji cell lysates after 1 hr by competitive ABPP assay; type: subcellular, Lysate
# T4 sequence (P28072 whole entry): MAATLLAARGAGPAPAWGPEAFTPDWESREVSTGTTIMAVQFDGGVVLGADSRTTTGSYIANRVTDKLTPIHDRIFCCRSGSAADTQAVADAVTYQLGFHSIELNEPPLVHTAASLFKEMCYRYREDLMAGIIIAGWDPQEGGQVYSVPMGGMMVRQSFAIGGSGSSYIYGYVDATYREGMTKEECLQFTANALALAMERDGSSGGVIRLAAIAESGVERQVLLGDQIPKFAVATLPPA
# Procedure, shortened: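 Raji cells were sonicated in 3 volumes of Tris pH 7.5 lysis buffer containing DTT, MgCl₂, sucrose, 2 mM ATP and 0.05% digitonin. Lysate (5 μg protein, in buffer with 2 mM ATP and glycerol) was preincubated with inhibitor for 1 h at 37 °C, then with a cocktail of three fluorescent ABPs for 1 h. In-gel fluorescence densitometry was normalized to mock. IC50 came from the mean of three experiments.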
# [5] = molecular target: T5, Proteasome subunit beta type-8 (Homo sapiens, UniProt P28062); assay: Inhibition of 20S immunoproteasome beta 5 in human Raji cell lysates after 1 hr by competitive ABPP assay; type: subcellular, Lysate
# T5 sequence (P28062 whole entry): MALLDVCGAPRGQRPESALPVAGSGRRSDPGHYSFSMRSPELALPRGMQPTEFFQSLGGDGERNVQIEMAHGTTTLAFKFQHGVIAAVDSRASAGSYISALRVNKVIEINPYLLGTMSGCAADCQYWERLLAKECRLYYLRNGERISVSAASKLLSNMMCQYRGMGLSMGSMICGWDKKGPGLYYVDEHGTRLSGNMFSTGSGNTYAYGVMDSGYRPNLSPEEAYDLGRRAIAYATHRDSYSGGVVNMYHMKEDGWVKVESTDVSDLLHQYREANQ
SMILES,Ratio IC50 (Homo sapiens),IC50 [1] [µM],IC50 [2] [µM],IC50 [3] [µM],IC50 [4] [µM],IC50 [5] [µM]
CC(C)C[C@H](NC(=O)CN1CCOCC1)C(=O)N[C@@H](CC(C)C)C(=O)N[C@H](/C=C/S(C)(=O)=O)Cc1ccc(CN)cc1,1,0.047,–,–,–,–
CC(C)[C@H](NC(=O)[C@H](Cc1ccc(CN)cc1)NC(=O)[C@H](Cc1ccccc1)N=[N+]=[N-])C(=O)N[C@@H](CC1CC2CCC1C2)C(=O)[C@@]1(C)CO1 (some centres not stated),2.7,–,–,–,–,–
Cc1ncc(C(=O)N[C@@H](CC(C)C)C(=O)N[C@@H](CC2CCCC3CCCCC32)C(=O)N[C@H](/C=C/S(C)(=O)=O)Cc2ccc(CN)cc2)s1 (some centres not stated),4,0.175,–,–,–,–
CC(C)[C@H](NC(=O)[C@H](Cc1ccc(CN)cc1)NC(=O)[C@H](Cc1ccccc1)N=[N+]=[N-])C(=O)N[C@H](C(=O)[C@@]1(C)CO1)C1CCCCC1,1,–,–,–,–,–
CC(C)C[C@H](NC(=O)c1cc(Cl)ccc1Cl)C(=O)N[C@@H](CC(C)C)C(=O)N[C@H](/C=C/S(C)(=O)=O)Cc1ccc(CN)cc1,5,0.35,–,–,–,–
Cc1ncc(C(=O)N[C@@H](CC(C)C)C(=O)N[C@@H](CC2CCC3CCCCC3C2)C(=O)N[C@H](/C=C/S(C)(=O)=O)Cc2ccc(CN)cc2)s1 (some centres not stated),10,0.17,–,–,–,–
COC1CCC(C[C@H](NC(=O)[C@H](CC(C)C)NC(=O)c2cnc(C)s2)C(=O)N[C@H](/C=C/S(C)(=O)=O)Cc2ccc(CN)cc2)CC1 (some centres not stated),8,0.36,–,–,–,–
COc1ccc(C[C@H](NC(=O)[C@H](C)NC(=O)CN2CCOCC2)C(=O)N[C@@H](CC2CCCC3CCCCC32)C(=O)[C@@]2(C)CO2)cc1 (some centres not stated),–,–,> 100,> 100,> 100,> 100
CC(C)C[C@H](NC(=O)c1ccc(-c2ccccc2)nc1)C(=O)N[C@@H](CC(C)C)C(=O)N[C@H](/C=C/S(C)(=O)=O)Cc1ccc(CN)cc1,0.8,0.023,–,–,–,–
COc1ccc(C[C@H](NC(=O)[C@H](C)NC(=O)CN2CCOCC2)C(=O)N[C@@H](C[C@H]2CCC[C@@H]3CCCC[C@@H]32)C(=O)[C@@]2(C)CO2)cc1,–,–,> 100,> 100,> 100,> 100
COc1ccc(C[C@H](NC(=O)[C@H](C)NC(=O)CN2CCOCC2)C(=O)N[C@@H](C[C@H]2CCCC3CCCCC32)C(=O)[C@@]2(C)CO2)cc1 (some centres not stated),–,–,> 100,> 100,> 100,> 100
COc1ccc(C[C@H](NC(=O)[C@H](C)NC(=O)CN2CCOCC2)C(=O)N[C@@H](C[C@H]2CCCc3ccccc32)C(=O)[C@@]2(C)CO2)cc1,–,–,> 100,> 100,> 100,> 100
CC(C)C[C@H](NC(=O)[C@H](Cc1ccccc1)N=[N+]=[N-])C(=O)N[C@@H](CC(F)(F)F)C(=O)N[C@H](/C=C/S(C)(=O)=O)Cc1ccc(CN)cc1,6,0.13,–,–,–,–
Cc1ncc(C(=O)N[C@@H](CC2CCC3CCCCC3C2)C(=O)N[C@@H](CC(C)C)C(=O)N[C@H](/C=C/S(C)(=O)=O)Cc2ccc(CN)cc2)s1 (some centres not stated),8,4.1,–,–,–,–
COc1ccc(C[C@H](NC(=O)[C@H](C)NC(=O)CN2CCOCC2)C(=O)N[C@@H](C[C@@H]2CCCC3CCCCC32)C(=O)[C@@]2(C)CO2)cc1 (some centres not stated),–,–,> 100,> 100,> 100,> 100
Cc1ncc(C(=O)N[C@@H](CC(C)C)C(=O)N[C@@H](CC2CCC(C)CC2)C(=O)N[C@H](/C=C/S(C)(=O)=O)Cc2ccc(CN)cc2)s1 (some centres not stated),7,0.2,–,–,–,–
Cc1ncc(C(=O)N[C@@H](CC(C)C)C(=O)N[C@@H](CC2CCCCC2)C(=O)N[C@H](/C=C/S(C)(=O)=O)Cc2ccc(CN)cc2)s1,7,0.26,–,–,–,–

SMILES,Ratio IC50 (Homo sapiens),IC50 [1] [µM],IC50 [2] [µM],IC50 [3] [µM],IC50 [4] [µM],IC50 [5] [µM]
COC[C@H](NC(=O)[C@H](CC(C)C)NC(=O)[C@H](Cc1ccccc1)N=[N+]=[N-])C(=O)N[C@H](/C=C/S(C)(=O)=O)Cc1ccc(CN)cc1,25,0.2,–,–,–,–
CC(C)[C@H](NC(=O)[C@H](Cc1ccc(CN)cc1)NC(=O)[C@H](Cc1ccccc1)N=[N+]=[N-])C(=O)N[C@@H](CC1CCC(C2CCCCC2)CC1)C(=O)[C@@]1(C)CO1 (some centres not stated),1.6,–,–,–,–,–
Cc1ncc(C(=O)N[C@@H](CC2CCCCC2)C(=O)N[C@@H](CC2CCCCC2)C(=O)N[C@H](/C=C/S(C)(=O)=O)Cc2ccc(CN)cc2)s1,11,0.42,–,–,–,–
Cc1ncc(C(=O)N[C@H](C(=O)N[C@@H](CC(C)C)C(=O)N[C@H](/C=C/S(C)(=O)=O)Cc2ccc(CN)cc2)C2CCCCC2)s1,1,0.061,–,–,–,–
Cc1ncc(C(=O)N[C@@H](CC2CCC(C)CC2)C(=O)N[C@@H](CC(C)C)C(=O)N[C@H](/C=C/S(C)(=O)=O)Cc2ccc(CN)cc2)s1 (some centres not stated),0.8,0.325,–,–,–,–
Cc1ncc(C(=O)N[C@@H](CC(C)C)C(=O)N[C@@H](CC(C)C)C(=O)N[C@H](/C=C/S(C)(=O)=O)Cc2ccc(CN)cc2)s1,10,0.7,–,–,–,–
CC(C)C[C@H](NC(=O)[C@H](CC(C)C)NC(=O)[C@H](Cc1ccccc1)NC(=O)CN=[N+]=[N-])C(=O)N[C@H](/C=C/S(C)(=O)=O)Cc1ccc(CN)cc1,0.6,0.022,–,–,–,–
CC(C)C[C@H](NC(=O)[C@H](Cc1ccccc1)N=[N+]=[N-])C(=O)N[C@@H](CC(C)(C)F)C(=O)N[C@H](/C=C/S(C)(=O)=O)Cc1ccc(CN)cc1,3,0.047,–,–,–,–
Cc1ncc(C(=O)N[C@@H](CC2CCC(C3CCCCC3)CC2)C(=O)N[C@@H](CC(C)C)C(=O)N[C@H](/C=C/S(C)(=O)=O)Cc2ccc(CN)cc2)s1 (some centres not stated),> 3,> 10,–,–,–,–
Cc1ncc(C(=O)N[C@@H](CC(C)C)C(=O)N[C@@H](CC2CCC(C3CCCCC3)CC2)C(=O)N[C@H](/C=C/S(C)(=O)=O)Cc2ccc(CN)cc2)s1 (some centres not stated),3,0.045,–,–,–,–
COc1ccc(C[C@H](NC(=O)[C@H](C)NC(=O)CN2CCOCC2)C(=O)N[C@@H](CCC2CCCCC2)C(=O)[C@@]2(C)CO2)cc1,–,–,5,> 100,> 100,–
Cc1ncc(C(=O)N[C@@H](CC(C)C)C(=O)N[C@@H](CCC2CCCCC2)C(=O)N[C@H](/C=C/S(C)(=O)=O)Cc2ccc(CN)cc2)s1,25,0.28,–,–,–,–
Cc1ncc(C(=O)N[C@@H](CC2CCCC3CCCCC32)C(=O)N[C@@H](CC(C)C)C(=O)N[C@H](/C=C/S(C)(=O)=O)Cc2ccc(CN)cc2)s1 (some centres not stated),21,48,–,–,–,–
CC1CCC(C[C@H](NC(=O)[C@@H](NC(=O)[C@H](Cc2ccc(CN)cc2)NC(=O)[C@H](Cc2ccccc2)N=[N+]=[N-])C(C)C)C(=O)[C@@]2(C)CO2)CC1 (some centres not stated),1,–,–,–,–,–
CC(C)[C@H](NC(=O)[C@H](Cc1ccc(CN)cc1)NC(=O)[C@H](Cc1ccccc1)N=[N+]=[N-])C(=O)N[C@@H](CC1CCC2CCCCC2C1)C(=O)[C@@]1(C)CO1 (some centres not stated),1,–,–,–,–,–
CC(C)C[C@H](NC(=O)c1cnccn1)C(=O)N[C@@H](C)C(=O)N[C@H](/C=C/S(C)(=O)=O)Cc1ccc(CN)cc1,6,1.35,–,–,–,–
